Reference: PMC6008642 (Biochemistry, 2018)

Key:
[1] = molecular target: GFP tagged Munc13-1 C1 domain (Rattus norvegicus, UniProt Q62768); assay: Translocation after PMA treatment, confocal microscopy of LNCaP cells; type: cell-based
Outline: (§1)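 LNCaP cells (passage 2–15; RPMI-1640, 10% FBS, 2 mM L-glutamine) were grown to 75% confluency and transfected with Lipofectamine plus Plus reagent 24 h after plating. They expressed GFP-tagged rat Munc13-1 C1 domain or GFP-tagged full-length protein. After a further 24 h, cells were moved to phenol-red-free DMEM with 1% FBS. PMA (100 or 1000 nM) was added and localization was followed by live confocal imaging (GFP ex 488 nm); 3 independent experiments.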

[2] = molecular target: GFP-tagged full-length Munc13-1 (Rattus norvegicus, UniProt Q62768); assay: as above; type: cell-based
Outline: as §1

[3] = molecular target: full-length GFP-Munc13-1 W588A (Rattus norvegicus, UniProt Q62768, W588A); assay: PMA-induced membrane translocation, confocal microscopy of Neuro-2a cells; type: cell-based; settings: 1000 nM PMA, 0-8 min, vs wild-type
Outline: (§2)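 EGFP-tagged full-length rat Munc13-1 mutants were made by site-directed mutagenesis. Neuro-2a cells (passage 2–15; RPMI-1640, 10% FBS, 2 mM L-glutamine; 37 °C) were transfected with Lipofectamine 3000. After 24 h, cells went into phenol-red-free DMEM with 1% FBS. PMA (1000 nM) was added at time 0, with confocal imaging every 20 s (ex 488 nm, em 500–530 nm). Membrane/cytoplasm intensity ratio used three ~5 μm2 regions at 0, 2, 4 and 8 min; 3 cells × 3 experiments, mean ± SEM.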

[4] = molecular target: full-length GFP-Munc13-1 W588K (Rattus norvegicus, UniProt Q62768, W588K); assay: PMA-induced membrane translocation, confocal microscopy of Neuro-2a cells; type: cell-based; settings: 1000 nM PMA, 0-8 min, vs wild-type
[5] = molecular target: full-length GFP-Munc13-1 W588F (Rattus norvegicus, UniProt Q62768, W588F); assay: as above; type: cell-based; settings: 1000 nM PMA, 0-8 min, vs wild-type
[6] = molecular target: full-length GFP-Munc13-1 W599D (Rattus norvegicus, UniProt Q62768, W588D); assay: PMA-induced membrane translocation, confocal microscopy of Neuro-2a cells; type: cell-based; settings: 1000 nM PMA, 0-8 min, vs wild-type
Outline: as §2

[7] = molecular target: full-length GFP-Munc13-1 W588Y (Rattus norvegicus, UniProt Q62768, W588Y); assay: as above; type: cell-based; settings: 1000 nM PMA, 0-8 min, vs wild-type
Outline: as §2

[8] = molecular target: full-length Munc13-1 mutated at W588D (Rattus norvegicus, UniProt Q62768, W588D); type: binding; settings: preparation from cells expressing the mutant
[9] = molecular target: Munc13-1 W22A mutant C1 domain (Rattus norvegicus, UniProt Q62768, W588A); assay: In vitro [^3H]PDBu binding assay, GST-tagged C1 domain; settings: 100 μg/mL lipid, 0.1 mM Ca2+
[10] = molecular target: Munc13-1 W22A mutant C1 domain; assay: as above; design: species or system rat
[11] = molecular target: full-length Munc13-1 protein incorporating the W22K mutation (W588 K) (Rattus norvegicus, UniProt Q62768, W588K); settings: in vitro binding conditions as for full-length WT
Outline: (§3)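 Rat full-length Munc13-1 (WT or W588 mutant) was expressed as an N-terminal Halo fusion in transfected HEK-293 cells and harvested after one day. It was purified on Halo-link resin, released with TEV protease and stored in 30% glycerol at –80 °C. [3H]PDBu saturation binding used 100 μg/mL lipid (100% PS) and 0.1 mM Ca2+. Kd came from saturation/Scatchard analysis; triplicate points, 3–6 experiments, mean ± SEM.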

[12] = molecular target: Munc13-1 W22K mutant C1 domain; assay: In vitro [^3H]PDBu binding assay, GST-tagged C1 domain; design: species or system rat
[13] = molecular target: Munc13-1 W22K mutant C1 domain (Rattus norvegicus, UniProt Q62768, W588K); assay: as above; settings: 100 μg/mL lipid, 0.1 mM Ca2+
[14] = molecular target: full-length Munc13-1 wild-type protein (Rattus norvegicus, UniProt Q62768); type: binding; settings: 100 μg/mL lipid (100% PS), 0.1 mM Ca2+
Outline: as §3

Munc13-1 WT C1 domain = Munc13-1 WT C1 domain (Rattus norvegicus, UniProt Q62768); assay: In vitro [^3H]PDBu binding assay, GST-tagged C1 domain; settings: for Kd: 100 μg/mL lipid
W22G of PKCθ C1B = settings: 100% PS; cited from earlier work
W22G of PKCδ C1B = settings: 100% PS; cited from earlier work
PKCδ C1B W22R = settings: PS concentration 10%; cited from earlier work

CCCCCCCCCCCCCC(=O)O[C@@H]1[C@@H](C)[C@@]2(O)[C@@H](C=C(CO)C[C@]3(O)C(=O)C(C)=C[C@@H]23)[C@@H]2C(C)(C)[C@]12OC(C)=O [PMA, phorbol 12-myristate 13-acetate]
translocation of GFP-C1 domain ([1]; 100 nM PMA): Translocation was not observed
translocation of GFP-C1 domain ([1]; 1000 nM PMA): translocated within 10 min from the nucleus to internal membranes but not to the plasma membrane
translocation of full-length Munc13-1 [2]: translocated to the plasma membrane
translocation in response to PMA [3]: significantly decreased translocation
translocation in response to PMA [4]: did not significantly influence the translocation
translocation in response to PMA [5]: did not significantly influence the translocation
translocation in response to PMA [6]: totally abolished
translocation in response to PMA [7]: delayed

CCCC(=O)O[C@@H]1[C@@H](C)[C@@]2(O)[C@@H](C=C(CO)C[C@]3(O)C(=O)C(C)=C[C@@H]23)[C@@H]2C(C)(C)[C@]12OC(=O)CCC [[^3H]PDBu, [20-^3H]Phorbol 12,13-dibutyrate]
[^3H]PDBu binding [8]: did not see any binding
Kd ([9]; Lipid 20:80 PS:PC): > 1 µM
Kd ([9]; Lipid 100:0 PS:PC): 0.46 ± 0.26 µM
Kd(mutant)/Kd(WT) ([10]; Lipid 20:80 PS:PC): >31
Kd(mutant)/Kd(WT) ([10]; Lipid 100:0 PS:PC): 4.7
Kd [11]: 0.0033 ± 0.0012 µM
Kd(mutant)/Kd(WT) ([12]; Lipid 20:80 PS:PC): 13
Kd(mutant)/Kd(WT) ([12]; Lipid 100:0 PS:PC): 1.6
Kd ([13]; Lipid 20:80 PS:PC): 0.42 ± 0.12 µM
Kd ([13]; Lipid 100:0 PS:PC): 0.16 ± 0.02 µM
Kd [14]: 0.0037 ± 0.00032 µM
amount of [^3H]PDBu bound at 100% PS relative to that at 20% PS (Munc13-1 WT C1 domain; 5 nM [^3H]PDBu, 100 μg/mL phospholipid, 0.1 mM Ca2+): less than 15%
fold weaker binding affinity than that of the C1b domain of PKCδ (Munc13-1 WT C1 domain; 100% PS): 100 fold
Kd (Munc13-1 WT C1 domain; Lipid 20:80 PS:PC, 0.1 mM Ca2+): 0.0325 ± 0.0026 µM
Kd (Munc13-1 WT C1 domain; Lipid 100:0 PS:PC, 0.1 mM Ca2+): 0.098 ± 0.036 µM

CCCCCCCCCCCCCC(=O)O[C@@H]1[C@@H](C)[C@@]2(O)[C@@H](C=C(CO)C[C@]3(O)C(=O)C(C)=C[C@@H]23)[C@@H]2C(C)(C)[C@]12OC(C)=O [phorbol ester]
fold reduction in phorbol ester affinity as compared to WT (W22G of PKCθ C1B): 8 fold
Kd(mutant)/Kd(WT) ([10]; Lipid 100:0 PS:PC): ~ 5
Kd(mutant)/Kd(WT) ([12]; Lipid 20:80 PS:PC): 13
Kd(mutant)/Kd(WT) ([12]; Lipid 100:0 PS:PC): 1.6
Kd [14]: 0.0037 µM
Kd (Munc13-1 WT C1 domain; Lipid 100:0 PS:PC, 0.1 mM Ca2+): 0.098 µM
fold reduction in phorbol ester affinity as compared to WT (W22G of PKCδ C1B): 31 fold
fold reduced phorbol ester affinity as compared to the WT (PKCδ C1B W22R): 9 fold
